Assay results from different studies.
Lines come from different studies, so protocols differ.
Cell line: A549
Observed: cell growth or viability
Method: CCK-8

O=C(Nc1ccc(Cl)cc1)Nc1cccc(-c2cn(Cc3ccc(Cl)cc3)nn2)c1
viability (20 µM; 72 h): 121%

COc1ccc2/c(=N/c3ccccc3NC(=O)[C@H](C)N)cc(-c3ccc4c(c3)OCCO4)oc2c1
inhibition (1 µM): -2.21%

CCCCC(=O)Nc1ccc(-c2ccc3ncn(CCC)c(=O)c3c2)c(C)n1
IC50 (72 h): > 10 µM

COc1ccc(NC(=O)NCc2cn(Cc3ccc(Br)cc3)nn2)cc1
viability (50 µM; 72 h): 96.4%

O=C(Nc1ccc(-c2ccc3ncn(Cc4ccc5c(c4)OCO5)c(=O)c3c2)cn1)c1ccccc1
IC50 (72 h): > 10 µM

NCC(=O)Nc1ccccc1/N=c1\cc(-c2ccc3c(c2)OCCO3)oc2cc(F)ccc12
inhibition (1 µM): -1.67%

CCCn1cnc2ccc(-c3ccc(N4CCC(C)CC4=O)nc3)cc2c1=O (stereo not drawn)
IC50 (72 h): > 10 µM

COc1ccc(NC(=O)Nc2ccc(-c3cn(Cc4ccc(Br)cc4)nn3)cc2)cc1
viability (50 µM; 72 h): 101%

CCCCn1cnc2ccc(-c3ccc(NC(=O)NCCc4ccccc4)nc3)cc2c1=O
IC50 (72 h): > 10 µM

Nc1ccccc1/N=c1\cc(-c2ccc3c(c2)OCO3)oc2ccccc12
inhibition (1 µM): 11.1%

O=C(NCc1cn(Cc2ccc(Cl)cc2)nn1)Nc1ccccc1Br
viability (20 µM; 72 h): 86.4%

COc1ccc(NC(=O)Nc2ccc(-c3cn(Cc4ccc(C)cc4)nn3)cc2)cc1
viability (50 µM; 72 h): 76.2%
